This note sets out measurements from ChEMBL document CHEMBL3232764, “Influence of the adamantyl moiety on the activity of biphenylacrylohydroxamic acid-based HDAC inhibitors” (Eur J Med Chem, 2014).

Structures are written as SMILES.

Histone deacetylase 2, sequence (Q92769 whole entry): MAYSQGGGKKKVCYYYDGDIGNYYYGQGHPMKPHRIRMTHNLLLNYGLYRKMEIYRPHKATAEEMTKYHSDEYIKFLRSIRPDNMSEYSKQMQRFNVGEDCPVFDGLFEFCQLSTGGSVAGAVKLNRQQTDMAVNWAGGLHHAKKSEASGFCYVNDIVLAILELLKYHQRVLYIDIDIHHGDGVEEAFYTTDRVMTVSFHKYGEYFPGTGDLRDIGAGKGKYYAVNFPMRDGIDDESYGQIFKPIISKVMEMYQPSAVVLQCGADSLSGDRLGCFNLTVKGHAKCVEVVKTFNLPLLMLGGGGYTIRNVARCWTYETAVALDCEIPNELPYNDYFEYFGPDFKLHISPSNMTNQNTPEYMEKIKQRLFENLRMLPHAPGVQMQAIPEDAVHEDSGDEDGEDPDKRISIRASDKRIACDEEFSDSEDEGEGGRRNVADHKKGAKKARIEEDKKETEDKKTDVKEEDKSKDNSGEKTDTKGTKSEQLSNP

In the first assay the target is Histone deacetylase 4 (Homo sapiens, UniProt P56524). In words: Inhibition of human HDAC4 using fluorogenic tetrapeptide RHKKAc as substrate.
Histone deacetylase 4, sequence (P56524 whole entry): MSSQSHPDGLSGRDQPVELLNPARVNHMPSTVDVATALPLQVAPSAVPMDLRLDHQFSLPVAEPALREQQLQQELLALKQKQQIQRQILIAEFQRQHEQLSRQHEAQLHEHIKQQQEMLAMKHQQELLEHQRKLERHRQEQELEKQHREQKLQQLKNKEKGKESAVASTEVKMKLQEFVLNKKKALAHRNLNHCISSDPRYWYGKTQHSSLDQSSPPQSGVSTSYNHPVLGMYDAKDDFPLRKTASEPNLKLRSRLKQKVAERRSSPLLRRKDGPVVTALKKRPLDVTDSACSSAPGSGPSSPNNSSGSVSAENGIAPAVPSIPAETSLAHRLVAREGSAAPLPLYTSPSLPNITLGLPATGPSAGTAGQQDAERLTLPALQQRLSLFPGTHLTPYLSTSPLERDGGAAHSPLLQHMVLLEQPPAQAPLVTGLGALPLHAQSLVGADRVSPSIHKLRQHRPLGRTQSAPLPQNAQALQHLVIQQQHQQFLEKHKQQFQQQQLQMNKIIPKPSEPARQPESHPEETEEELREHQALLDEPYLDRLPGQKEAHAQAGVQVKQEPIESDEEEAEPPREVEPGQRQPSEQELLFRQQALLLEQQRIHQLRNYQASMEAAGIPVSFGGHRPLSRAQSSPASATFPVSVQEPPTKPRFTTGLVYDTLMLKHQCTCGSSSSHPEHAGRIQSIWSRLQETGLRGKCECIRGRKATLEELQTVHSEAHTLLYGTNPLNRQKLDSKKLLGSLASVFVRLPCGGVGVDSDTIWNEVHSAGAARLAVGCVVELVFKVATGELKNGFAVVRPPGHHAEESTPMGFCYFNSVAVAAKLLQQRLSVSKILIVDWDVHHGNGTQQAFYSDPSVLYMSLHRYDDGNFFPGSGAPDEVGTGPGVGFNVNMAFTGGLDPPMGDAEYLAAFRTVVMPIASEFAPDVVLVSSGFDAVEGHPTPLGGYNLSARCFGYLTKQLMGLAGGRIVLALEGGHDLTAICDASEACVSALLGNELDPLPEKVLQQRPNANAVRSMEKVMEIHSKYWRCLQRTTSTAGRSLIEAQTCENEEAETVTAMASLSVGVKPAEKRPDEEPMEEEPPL
Conditions: not given
By IC50 is commonly meant the concentration that gives 50% inhibition. Consider `O=C(/C=C/c1ccc(-c2ccc(O)c(C34CC5CC(CC(C5)C3)C4)c2)cc1)NO`, for which it took 61.4 µM to reach half-maximal inhibition (IC50).

A further assay has as its target Histone deacetylase 2 (Homo sapiens, UniProt Q92769).
Test: not given
Conditions: not given
Type of assay: cell-based, HeLa.
Compound `O=C(/C=C/c1ccc(-c2ccc(O)c(C34CC5CC(CC(C5)C3)C4)c2)cc1)NO` gave a half-inhibitory concentration (IC50) of 2640 nM.

The target of another assay is Histone deacetylase 1 (Homo sapiens, UniProt Q13547). The assay is described as follows: Inhibition of human HDAC1 using fluorogenic tetrapeptide RHKKAc as substrate.
Histone deacetylase 1, sequence (Q13547 whole entry): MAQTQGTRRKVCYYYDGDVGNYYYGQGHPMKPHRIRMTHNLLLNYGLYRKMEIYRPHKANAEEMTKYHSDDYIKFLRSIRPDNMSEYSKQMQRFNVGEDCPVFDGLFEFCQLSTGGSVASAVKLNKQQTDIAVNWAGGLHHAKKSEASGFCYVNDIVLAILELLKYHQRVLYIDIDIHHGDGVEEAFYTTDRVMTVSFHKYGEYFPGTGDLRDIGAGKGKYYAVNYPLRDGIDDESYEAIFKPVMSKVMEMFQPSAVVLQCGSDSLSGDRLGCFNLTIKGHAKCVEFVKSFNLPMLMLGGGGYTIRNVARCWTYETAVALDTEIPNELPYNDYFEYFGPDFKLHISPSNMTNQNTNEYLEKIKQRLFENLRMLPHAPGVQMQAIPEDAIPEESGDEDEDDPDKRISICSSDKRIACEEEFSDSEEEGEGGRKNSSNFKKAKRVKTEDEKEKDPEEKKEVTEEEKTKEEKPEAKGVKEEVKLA
Conditions: not given
Regarding `O=C(/C=C/c1ccc(-c2ccc(O)c(C34CC5CC(CC(C5)C3)C4)c2)cc1)NO`, the IC50 is above 100 µM.

Tested on in another assay: not listed separately
The assay is described as follows: Antiproliferative activity against p53 defective cis-platinum-resistant human IGROV1/Pt1 cells assessed as growth inhibition after 72 hrs. The format is functional, cell-based. The note with it: IGROV-1/Pt1, 72 h. The essentials:
(§1)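 Log-phase cells seeded in duplicate in 6-well plates; drug added 24 h after seeding. Cells harvested 72 h after drug exposure and counted with a cell counter. IC50 = drug concentration giving 50% reduction in cell number versus untreated control.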
On to `O=C(/C=C/c1ccc(-c2ccc(O)c(C34CC5CC(CC(C5)C3)C4)c2)cc1)NO`, for which the IC50 came out at 1300 nM.

The target of a further assay is T1, Polyamine deacetylase HDAC10 (Homo sapiens, UniProt Q969S8).
T1 sequence (Q969S8 whole entry): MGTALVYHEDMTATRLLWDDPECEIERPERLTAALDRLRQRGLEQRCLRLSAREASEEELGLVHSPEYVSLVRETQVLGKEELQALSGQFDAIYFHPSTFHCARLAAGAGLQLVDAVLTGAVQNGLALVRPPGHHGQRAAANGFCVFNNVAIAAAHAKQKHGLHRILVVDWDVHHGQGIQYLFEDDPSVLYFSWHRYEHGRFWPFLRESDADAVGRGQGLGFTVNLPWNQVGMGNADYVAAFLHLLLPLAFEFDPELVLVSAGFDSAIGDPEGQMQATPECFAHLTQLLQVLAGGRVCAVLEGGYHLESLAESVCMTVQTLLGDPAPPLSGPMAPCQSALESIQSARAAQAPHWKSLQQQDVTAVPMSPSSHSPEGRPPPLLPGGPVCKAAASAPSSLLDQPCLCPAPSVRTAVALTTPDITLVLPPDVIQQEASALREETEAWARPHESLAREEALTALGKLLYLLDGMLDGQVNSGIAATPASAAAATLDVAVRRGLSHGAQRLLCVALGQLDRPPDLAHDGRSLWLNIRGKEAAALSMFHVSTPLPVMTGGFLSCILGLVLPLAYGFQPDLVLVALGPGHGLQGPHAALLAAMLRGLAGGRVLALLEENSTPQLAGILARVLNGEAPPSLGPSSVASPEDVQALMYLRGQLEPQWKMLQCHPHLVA
In words: Inhibition of human HDAC10 using fluorogenic tetrapeptide RHKKAc as substrate.
Conditions: not given
Consider `O=C(/C=C/c1ccc(-c2ccc(O)c(C34CC5CC(CC(C5)C3)C4)c2)cc1)NO`, for which the IC50 is above 100 µM.

The target in the next assay is T2, Protein deacetylase HDAC6 (Homo sapiens, UniProt Q9UBN7).
T2 sequence (Q9UBN7 whole entry): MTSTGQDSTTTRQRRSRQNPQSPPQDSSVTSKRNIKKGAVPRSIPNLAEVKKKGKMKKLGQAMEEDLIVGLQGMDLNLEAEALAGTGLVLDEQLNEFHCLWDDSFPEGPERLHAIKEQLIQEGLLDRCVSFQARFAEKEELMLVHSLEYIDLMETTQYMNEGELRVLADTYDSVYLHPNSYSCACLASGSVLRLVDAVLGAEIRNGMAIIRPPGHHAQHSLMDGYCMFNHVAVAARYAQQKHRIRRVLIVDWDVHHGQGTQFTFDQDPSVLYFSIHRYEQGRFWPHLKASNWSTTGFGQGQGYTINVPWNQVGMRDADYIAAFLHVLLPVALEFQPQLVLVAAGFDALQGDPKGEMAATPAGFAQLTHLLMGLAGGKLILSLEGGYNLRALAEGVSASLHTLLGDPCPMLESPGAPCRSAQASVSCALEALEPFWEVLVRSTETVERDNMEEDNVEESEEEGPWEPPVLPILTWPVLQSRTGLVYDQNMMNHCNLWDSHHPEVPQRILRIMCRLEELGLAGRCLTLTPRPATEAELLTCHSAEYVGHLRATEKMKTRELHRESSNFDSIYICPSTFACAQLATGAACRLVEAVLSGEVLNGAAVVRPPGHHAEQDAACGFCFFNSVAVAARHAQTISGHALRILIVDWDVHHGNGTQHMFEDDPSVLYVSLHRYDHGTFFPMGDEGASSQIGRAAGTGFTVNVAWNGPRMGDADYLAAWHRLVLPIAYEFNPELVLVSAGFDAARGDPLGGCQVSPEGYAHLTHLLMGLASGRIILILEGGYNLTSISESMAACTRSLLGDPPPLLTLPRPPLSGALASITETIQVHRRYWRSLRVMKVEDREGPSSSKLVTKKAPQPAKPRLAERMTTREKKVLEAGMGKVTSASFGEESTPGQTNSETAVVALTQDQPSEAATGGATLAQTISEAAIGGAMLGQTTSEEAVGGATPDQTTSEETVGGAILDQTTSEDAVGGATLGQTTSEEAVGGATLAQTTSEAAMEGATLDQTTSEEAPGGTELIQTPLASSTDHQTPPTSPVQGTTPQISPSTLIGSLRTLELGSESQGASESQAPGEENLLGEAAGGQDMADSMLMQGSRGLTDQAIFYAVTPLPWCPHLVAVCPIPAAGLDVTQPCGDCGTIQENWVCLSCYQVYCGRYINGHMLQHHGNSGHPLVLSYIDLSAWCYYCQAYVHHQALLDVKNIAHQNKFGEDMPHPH
In words: Inhibition of human HDAC6 using fluorogenic tetrapeptide RHKKAc as substrate.
Conditions: not given
Compound `O=C(/C=C/c1ccc(-c2ccc(O)c(C34CC5CC(CC(C5)C3)C4)c2)cc1)NO` returned an IC50 of 2800 nM.

In a further assay the target is T3, Histone deacetylase 8 (Homo sapiens, UniProt Q9BY41).
T3 sequence (Q9BY41 whole entry): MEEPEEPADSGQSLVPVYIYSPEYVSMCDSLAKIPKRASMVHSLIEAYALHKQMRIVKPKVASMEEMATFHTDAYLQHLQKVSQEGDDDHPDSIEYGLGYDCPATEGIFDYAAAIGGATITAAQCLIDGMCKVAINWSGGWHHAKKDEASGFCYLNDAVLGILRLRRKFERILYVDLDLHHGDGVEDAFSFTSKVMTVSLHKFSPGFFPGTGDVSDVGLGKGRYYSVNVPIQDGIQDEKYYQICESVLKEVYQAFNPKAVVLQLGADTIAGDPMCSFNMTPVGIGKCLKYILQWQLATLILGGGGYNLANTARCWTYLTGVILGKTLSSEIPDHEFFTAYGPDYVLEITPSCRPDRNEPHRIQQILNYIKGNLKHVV
In words: Inhibition of human HDAC8 using fluorogenic tetrapeptide RHKKAc as substrate.
Conditions: not given
As to `O=C(/C=C/c1ccc(-c2ccc(O)c(C34CC5CC(CC(C5)C3)C4)c2)cc1)NO`, the IC50 was 6.96 µM.

Tested on in the next assay: not listed separately
The assay is described as follows: cells. Type of assay: functional, cell-based. The note with it: Homo sapiens, NCI-H460, 72 h.
Take `O=C(/C=C/c1ccc(-c2ccc(O)c(C34CC5CC(CC(C5)C3)C4)c2)cc1)NO`: the midpoint of inhibition, the IC50, lay at 830 nM.

The next assay deals with Histone deacetylase 5 (Homo sapiens, UniProt Q9UQL6). The assay is described as follows: Inhibition of human HDAC5 using fluorogenic tetrapeptide RHKKAc as substrate.
Histone deacetylase 5, sequence (Q9UQL6 whole entry): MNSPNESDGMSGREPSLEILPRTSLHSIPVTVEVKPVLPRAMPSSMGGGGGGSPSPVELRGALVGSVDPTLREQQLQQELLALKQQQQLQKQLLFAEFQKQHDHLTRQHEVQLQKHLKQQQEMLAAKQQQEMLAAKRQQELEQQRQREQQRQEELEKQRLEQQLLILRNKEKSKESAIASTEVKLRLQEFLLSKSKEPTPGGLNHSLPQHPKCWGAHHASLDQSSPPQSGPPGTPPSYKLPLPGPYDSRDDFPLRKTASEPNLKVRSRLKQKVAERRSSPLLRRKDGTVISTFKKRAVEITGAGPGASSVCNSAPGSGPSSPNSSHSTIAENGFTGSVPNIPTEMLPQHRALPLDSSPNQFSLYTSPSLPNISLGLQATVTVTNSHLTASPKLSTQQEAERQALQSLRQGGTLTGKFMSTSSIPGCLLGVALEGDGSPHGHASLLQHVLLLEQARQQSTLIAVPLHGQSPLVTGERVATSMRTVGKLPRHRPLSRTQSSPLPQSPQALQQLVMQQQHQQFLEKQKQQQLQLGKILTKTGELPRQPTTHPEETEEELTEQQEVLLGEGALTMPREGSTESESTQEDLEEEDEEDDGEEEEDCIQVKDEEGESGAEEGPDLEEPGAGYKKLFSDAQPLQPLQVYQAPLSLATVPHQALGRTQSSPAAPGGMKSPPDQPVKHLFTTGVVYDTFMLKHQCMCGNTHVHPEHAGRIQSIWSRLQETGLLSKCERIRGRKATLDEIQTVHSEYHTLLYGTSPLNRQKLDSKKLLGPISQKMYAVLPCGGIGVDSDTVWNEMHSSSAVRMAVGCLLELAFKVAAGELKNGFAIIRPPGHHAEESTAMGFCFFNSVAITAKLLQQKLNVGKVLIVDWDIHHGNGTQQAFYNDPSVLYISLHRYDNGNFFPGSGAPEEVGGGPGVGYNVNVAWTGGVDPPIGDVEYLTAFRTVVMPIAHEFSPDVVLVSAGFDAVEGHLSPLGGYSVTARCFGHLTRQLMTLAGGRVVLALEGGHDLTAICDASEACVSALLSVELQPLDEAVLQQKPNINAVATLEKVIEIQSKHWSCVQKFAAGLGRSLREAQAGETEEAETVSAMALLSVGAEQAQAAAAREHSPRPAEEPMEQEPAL
Conditions: not given
`O=C(/C=C/c1ccc(-c2ccc(O)c(C34CC5CC(CC(C5)C3)C4)c2)cc1)NO` came in with an IC50 of 78.4 µM.

Another assay deals with Histone deacetylase 9 (Homo sapiens, UniProt Q9UKV0). The assay is described as follows: Inhibition of human HDAC9 using fluorogenic tetrapeptide RHKKAc as substrate.
Histone deacetylase 9, sequence (Q9UKV0 whole entry): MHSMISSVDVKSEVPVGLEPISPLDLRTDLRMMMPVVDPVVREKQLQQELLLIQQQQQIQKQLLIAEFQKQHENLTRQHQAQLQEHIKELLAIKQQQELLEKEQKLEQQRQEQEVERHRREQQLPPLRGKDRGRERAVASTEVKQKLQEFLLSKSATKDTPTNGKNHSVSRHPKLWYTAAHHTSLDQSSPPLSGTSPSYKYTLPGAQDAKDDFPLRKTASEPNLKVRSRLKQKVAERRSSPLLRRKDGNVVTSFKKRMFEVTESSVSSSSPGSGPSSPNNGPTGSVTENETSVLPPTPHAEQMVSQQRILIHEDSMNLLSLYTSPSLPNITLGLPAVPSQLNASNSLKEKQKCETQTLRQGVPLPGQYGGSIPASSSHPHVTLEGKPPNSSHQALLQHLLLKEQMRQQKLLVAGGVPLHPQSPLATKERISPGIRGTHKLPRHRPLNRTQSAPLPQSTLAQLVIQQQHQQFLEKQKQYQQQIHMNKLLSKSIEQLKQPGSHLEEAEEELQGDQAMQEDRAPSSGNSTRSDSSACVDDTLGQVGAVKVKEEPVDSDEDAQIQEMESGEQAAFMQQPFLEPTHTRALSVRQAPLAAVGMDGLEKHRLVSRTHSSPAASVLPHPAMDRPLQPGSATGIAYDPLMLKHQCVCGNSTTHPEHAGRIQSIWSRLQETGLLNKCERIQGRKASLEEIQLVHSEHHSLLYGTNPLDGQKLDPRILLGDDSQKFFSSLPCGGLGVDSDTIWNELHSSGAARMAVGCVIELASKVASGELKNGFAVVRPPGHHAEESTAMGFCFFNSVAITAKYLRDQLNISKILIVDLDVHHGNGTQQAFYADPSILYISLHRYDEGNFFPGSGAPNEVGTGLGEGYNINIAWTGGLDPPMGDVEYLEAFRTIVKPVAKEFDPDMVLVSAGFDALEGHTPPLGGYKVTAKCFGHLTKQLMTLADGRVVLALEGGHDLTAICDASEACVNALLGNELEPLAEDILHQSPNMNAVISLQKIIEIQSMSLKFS
Conditions: not given
Regarding `O=C(/C=C/c1ccc(-c2ccc(O)c(C34CC5CC(CC(C5)C3)C4)c2)cc1)NO`, the IC50 was 41.4 µM.

Another assay relates to IGROV-1. The assay is described as follows: Antiproliferative activity against human IGROV1 cells assessed as growth inhibition after 72 hrs. The format is functional, cell-based. The note with it: IGROV-1, 72 h. The procedure, abridged: as §1
In the case of `O=C(/C=C/c1ccc(-c2ccc(O)c(C34CC5CC(CC(C5)C3)C4)c2)cc1)NO`, the 50% inhibitory concentration (IC50) worked out at 1100 nM.

The subject of a further assay is HCT-116. The assay is described as follows: Antiproliferative activity against human HCT116 cells assessed as growth inhibition after 72 hrs. Type of assay: functional, cell-based. Conditions: HCT-116, 72 h. The procedure, abridged:
as §1
As to `O=C(/C=C/c1ccc(-c2ccc(O)c(C34CC5CC(CC(C5)C3)C4)c2)cc1)NO`, the 50% inhibitory concentration (IC50) was determined as 580 nM.

A further assay deals with Histone deacetylase 3 (Homo sapiens, UniProt O15379).
Histone deacetylase 3, sequence (O15379 whole entry): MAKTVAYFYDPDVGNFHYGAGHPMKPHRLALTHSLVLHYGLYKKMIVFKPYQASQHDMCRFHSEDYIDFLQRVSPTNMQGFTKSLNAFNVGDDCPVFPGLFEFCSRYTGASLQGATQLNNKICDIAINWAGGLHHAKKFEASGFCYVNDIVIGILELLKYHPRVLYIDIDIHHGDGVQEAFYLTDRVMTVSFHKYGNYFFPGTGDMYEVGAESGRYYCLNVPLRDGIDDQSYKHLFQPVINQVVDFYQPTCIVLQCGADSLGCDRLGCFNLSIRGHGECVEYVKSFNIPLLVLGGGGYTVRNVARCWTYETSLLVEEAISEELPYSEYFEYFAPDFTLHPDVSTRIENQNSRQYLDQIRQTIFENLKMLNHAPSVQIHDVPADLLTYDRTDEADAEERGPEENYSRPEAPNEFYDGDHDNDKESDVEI
Test: not given
Conditions: not given
As to `O=C(/C=C/c1ccc(-c2ccc(O)c(C34CC5CC(CC(C5)C3)C4)c2)cc1)NO`, the IC50 is 55.6 µM.

The next assay addresses T4, Histone deacetylase 11 (Homo sapiens, UniProt Q96DB2).
T4 sequence (Q96DB2 whole entry): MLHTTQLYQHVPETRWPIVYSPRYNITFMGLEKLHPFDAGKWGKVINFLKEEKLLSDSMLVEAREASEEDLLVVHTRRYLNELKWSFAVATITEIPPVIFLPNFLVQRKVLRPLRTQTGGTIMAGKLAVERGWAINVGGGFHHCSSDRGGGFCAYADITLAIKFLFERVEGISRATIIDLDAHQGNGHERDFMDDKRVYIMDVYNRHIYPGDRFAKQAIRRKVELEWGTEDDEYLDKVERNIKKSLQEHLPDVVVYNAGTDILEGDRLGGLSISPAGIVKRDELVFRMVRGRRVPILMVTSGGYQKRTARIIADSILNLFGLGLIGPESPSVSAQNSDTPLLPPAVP
In words: Inhibition of human HDAC11 using fluorogenic tetrapeptide RHKKAc as substrate.
Conditions: not given
The compound `O=C(/C=C/c1ccc(-c2ccc(O)c(C34CC5CC(CC(C5)C3)C4)c2)cc1)NO` showed an IC50 of 57.2 µM.
